{"source": "ChEMBL document CHEMBL4190236", "about": "“New arylpyrazoline-coumarins: Synthesis and anti-inflammatory activity” (Eur J Med Chem, 2017)", "key": {"Rattus norvegicus [1]": {"system": "Rattus norvegicus", "assay": "Anti-inflammatory activity in Sprague-Dawley rat assessed as inhibition of carrageenan-induced paw edema at 10 mg/kg, po administered 30 mins prior to carrageenan challenge measured after 3 hrs relative to control", "format": "functional", "summary_of_the_method": "(§1)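 Male rats given test agent or diclofenac orally at 10 mg/kg, suspended in 0.5% Na CMC, 30 min before 0.1 mL of 1% (w/v) carrageenan injected into right hind paw. Vehicle control received 0.5% sodium CMC. Paw thickness measured at 1, 3 and 5 h. % inhibition calculated from paw oedema of treated versus control group. Table gives n = 5.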"}, "Rattus norvegicus [2]": {"system": "Rattus norvegicus", "assay": "Anti-inflammatory activity in Sprague-Dawley rat assessed as inhibition of carrageenan-induced paw edema at 10 mg/kg, po administered 30 mins prior to carrageenan challenge measured after 1 hr relative to control", "format": "functional", "summary_of_the_method": "as §1"}, "Rattus norvegicus [3]": {"system": "Rattus norvegicus", "assay": "Anti-inflammatory activity in Sprague-Dawley rat assessed as inhibition of carrageenan-induced paw edema at 10 mg/kg, po administered 30 mins prior to carrageenan challenge measured after 5 hrs relative to control", "format": "functional", "summary_of_the_method": "as §1"}, "RAW264.7 [4]": {"system": "RAW264.7", "assay": "Anti-inflammatory activity in mouse RAW264.7 cells assessed as inhibition of LPS-induced IL-6 release at 10 uM preincubated for 1 hr followed by LPS stimulation measured after 24 hrs by ELISA relative to control", "format": "functional", "summary_of_the_method": "(§2)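 RAW264.7 cells (DMEM, 10% FBS, 37 °C, 5% CO2) plated at 7 × 10^4 cells/well and grown 24 h, then serum-starved 2.5 h. Exposed to 10 µM compound for 1 h, then LPS 1 µg/mL for 24 h. TNF-α or IL-6 in the medium quantified by mouse ELISA. Cytokine amount normalized to protein of viable cell pellets. Expressed as % inhibition.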"}, "RAW264.7 [5]": {"system": "RAW264.7", "assay": "Anti-inflammatory activity in mouse RAW264.7 cells assessed as inhibition of LPS-induced TNFalpha release at 10 uM preincubated for 1 hr followed by LPS stimulation measured after 24 hrs by ELISA relative to control", "format": "functional", "summary_of_the_method": "as §2"}, "[6]": {"target": "Transcription factor p65 (Mus musculus) (UniProt Q04207)", "sequence (Q04207 whole entry)": "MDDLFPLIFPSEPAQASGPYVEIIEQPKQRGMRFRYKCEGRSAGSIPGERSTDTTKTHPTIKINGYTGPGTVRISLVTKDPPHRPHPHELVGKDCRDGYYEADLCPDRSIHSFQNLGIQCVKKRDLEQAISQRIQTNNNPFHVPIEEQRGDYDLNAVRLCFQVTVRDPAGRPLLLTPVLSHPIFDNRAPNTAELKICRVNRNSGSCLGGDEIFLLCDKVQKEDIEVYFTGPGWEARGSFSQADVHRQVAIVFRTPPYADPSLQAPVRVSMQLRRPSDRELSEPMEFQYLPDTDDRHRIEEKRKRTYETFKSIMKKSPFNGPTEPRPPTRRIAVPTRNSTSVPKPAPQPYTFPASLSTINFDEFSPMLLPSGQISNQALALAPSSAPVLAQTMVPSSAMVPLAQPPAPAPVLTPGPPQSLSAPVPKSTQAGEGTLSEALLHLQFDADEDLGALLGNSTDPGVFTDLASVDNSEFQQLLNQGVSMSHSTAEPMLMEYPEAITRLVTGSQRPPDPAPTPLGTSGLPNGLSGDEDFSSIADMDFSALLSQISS", "assay": "Inhibition of LPS-induced NFkB activation in mouse RAW264.7 cells assessed as reduction in nuclear translocation of p65 at 20 uM preincubated for 1 hr followed by LPS stimulation measured after 3 hrs by Western blot method", "format": "cell-based"}, "[7]": {"target": "Mitogen-activated protein kinase kinase kinase 7 (Mus musculus) (UniProt Q62073)", "sequence (Q62073 whole entry, looked up)": "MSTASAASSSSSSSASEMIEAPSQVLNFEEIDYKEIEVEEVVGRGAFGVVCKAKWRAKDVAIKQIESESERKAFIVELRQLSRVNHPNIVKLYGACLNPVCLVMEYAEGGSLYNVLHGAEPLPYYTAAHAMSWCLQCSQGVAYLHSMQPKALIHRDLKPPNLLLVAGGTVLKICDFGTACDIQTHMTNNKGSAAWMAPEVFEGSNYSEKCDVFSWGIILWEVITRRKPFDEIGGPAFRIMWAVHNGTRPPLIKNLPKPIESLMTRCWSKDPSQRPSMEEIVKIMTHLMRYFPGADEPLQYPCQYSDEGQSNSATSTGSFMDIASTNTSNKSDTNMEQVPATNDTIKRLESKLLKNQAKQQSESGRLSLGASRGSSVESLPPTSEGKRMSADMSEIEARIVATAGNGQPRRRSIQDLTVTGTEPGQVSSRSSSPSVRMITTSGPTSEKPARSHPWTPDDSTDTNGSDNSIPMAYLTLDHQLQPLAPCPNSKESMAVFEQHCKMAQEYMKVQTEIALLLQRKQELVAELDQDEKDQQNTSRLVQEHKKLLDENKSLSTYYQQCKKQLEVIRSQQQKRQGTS", "assay": "Inhibition of TAK1 in mouse RAW264.7 cells assessed as reduction in LPS-induced MAPK p38 phosphorylation preincubated for 1 hr followed by LPS stimulation measured after 30 mins by Western blot method"}, "RAW264.7 [8]": {"system": "RAW264.7", "assay": "Anti-inflammatory activity in mouse RAW264.7 cells assessed as inhibition of LPS-induced nitric oxide production preincubated for 1 hr followed by LPS stimulation measured after 24 hrs by Griess assay", "format": "functional, cell-based", "summary_of_the_method": "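Griess nitrite assay. RAW264.7 cells pretreated 1 h with compound, then LPS 1 µg/mL for 24 h. Supernatant mixed 1:1 with Griess reagent, OD read at 540 nm against a NaNO2 standard curve. At least three independent experiments, each in duplicate.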"}, "Rattus norvegicus [9]": {"system": "Rattus norvegicus", "assay": "Anti-inflammatory activity in po dosed adjuvant-induced Sprague-Dawley rat arthritis model assessed as reduction in bone destruction administered once daily from day 14 to 28 post-immunization measured by H and E staining based histopathological analysis", "format": "functional, organism-based", "summary_of_the_method": "(§3)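 Male SD rats (180–200 g), 8 per group. Arthritis induced by one intradermal injection of 0.1 mL CFA (heat-killed M. butyricum in paraffin oil, 10 mg/mL) into the right hind paw. Test agent at 45 or 90 mg/kg, aspirin 50 mg/kg, in 0.5% CMC-Na, given intragastrically once daily on days 14–28. Right ankle joints taken at day 28, fixed, EDTA-decalcified, cut at 5 µm and H&E stained.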"}, "[10]": {"target": "Mitogen-activated protein kinase kinase kinase 7 (Mus musculus) (UniProt Q62073)", "assay": "Inhibition of LPS-induced TAK1 phosphorylation in mouse RAW264.7 cells preincubated for 1 hr followed by LPS stimulation measured after 30 min by Western blot method"}, "[11]": {"target": "Mitogen-activated protein kinase kinase kinase 7 (Mus musculus) (UniProt Q62073)", "assay": "Inhibition of TAK1 in mouse RAW264.7 cells assessed as inhibition of LPS-induced NFkB activation by measuring reduction in nuclear translocation of p65 at 2.5 to 10 uM preincubated for 1 hr followed by LPS stimulation measured after 3 hrs by DAPI staining based immunofluorescence assay"}, "RAW264.7 [12]": {"system": "RAW264.7", "assay": "Anti-inflammatory activity in mouse RAW264.7 cells assessed as inhibition of LPS-induced COX2 protein expression preincubated for 1 hr followed by LPS stimulation measured after 24 hrs by Western blot method", "format": "functional, cell-based", "summary_of_the_method": "(§4)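 Cells grown 24 h, serum-starved 2.5 h, pretreated 1 h with compound, then LPS 1 µg/mL for 24 h. Lysed in RIPA on ice, run on 10% SDS-PAGE, transferred to PVDF. Probed overnight at 4 °C with primary antibody for iNOS (130 kDa) or COX-2 (72 kDa), then HRP secondary. β-actin as loading control. At least three independent experiments.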"}, "[13]": {"target": "Mitogen-activated protein kinase kinase kinase 7 (Mus musculus) (UniProt Q62073)", "assay": "Inhibition of TAK1 in mouse RAW264.7 cells assessed as inhibition of LPS-induced NFkB activation by measuring reduction in nuclear translocation of p65 at 2.5 to 10 uM preincubated for 1 hr followed by LPS stimulation measured after 3 hrs by Western blot method"}, "RAW264.7 [14]": {"system": "RAW264.7", "assay": "Anti-inflammatory activity in mouse RAW264.7 cells assessed as inhibition of LPS-induced iNOS protein expression preincubated for 1 hr followed by LPS stimulation measured after 24 hrs by Western blot method", "format": "functional, cell-based", "summary_of_the_method": "as §4"}, "Rattus norvegicus [15]": {"system": "Rattus norvegicus", "assay": "Anti-inflammatory activity in po dosed adjuvant-induced Sprague-Dawley rat arthritis model assessed as reduction in synovial hyperplasia administered once daily from day 14 to 28 post-immunization measured by H and E staining based histopathological analysis", "format": "functional, organism-based", "summary_of_the_method": "as §3"}, "RAW264.7 [16]": {"system": "RAW264.7", "assay": "Anti-inflammatory activity in mouse RAW264.7 cells assessed as inhibition of LPS-induced TNFalpha release preincubated for 1 hr followed by LPS stimulation measured after 24 hrs by ELISA", "format": "functional, cell-based", "summary_of_the_method": "(§5)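 Serum-starved (2.5 h) RAW264.7 cells were pretreated 1 h with a range of compound concentrations, then given LPS 1 µg/mL for 24 h. TNF-α or IL-6 in the medium was quantified by mouse ELISA and normalized to protein of viable cell pellets.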"}, "Rattus norvegicus [17]": {"system": "Rattus norvegicus", "assay": "Anti-inflammatory activity in po dosed adjuvant-induced Sprague-Dawley rat arthritis model assessed as reduction in inflammatory cell infilteration administered once daily from day 14 to 28 post-immunization measured by H and E staining based histopathological analysis", "format": "functional, organism-based", "summary_of_the_method": "as §3"}, "RAW264.7 [18]": {"system": "RAW264.7", "assay": "Cytotoxicity against mouse RAW264.7 cells assessed reduction in cell viability at 10 to 40 uM by MTT assay", "format": "cell-based", "conditions": "raw264.7, 40 µM"}, "RAW264.7 [19]": {"system": "RAW264.7", "assay": "Anti-inflammatory activity in mouse RAW264.7 cells assessed as inhibition of LPS-induced IL-6 release preincubated for 1 hr followed by LPS stimulation measured after 24 hrs by ELISA", "format": "functional, cell-based", "summary_of_the_method": "as §5"}}, "note": "Calls of active or inactive are those of the source. No cut-off for these calls is given here.", "data": [{"smiles": "Cc1ccc(-c2cc(C(F)(F)F)nn2-c2ccc(S(N)(=O)=O)cc2)cc1", "note": "[CELECOXIB]", "values": [{"measurement": "inhibition in vivo at 10 mg/kg", "setting": "Rattus norvegicus [1]", "value": 59, "unit": "%"}, {"measurement": "inhibition in vivo at 10 mg/kg", "setting": "Rattus norvegicus [2]", "value": 55, "unit": "%"}, {"measurement": "inhibition in vivo at 10 mg/kg", "setting": "Rattus norvegicus [3]", "value": 61, "unit": "%"}]}, {"smiles": "O=C(O)Cc1ccccc1Nc1c(Cl)cccc1Cl", "note": "[DICLOFENAC]", "values": [{"measurement": "inhibition in vivo at 10 mg/kg", "setting": "Rattus norvegicus [1]", "value": 77, "unit": "%"}, {"measurement": "inhibition in vivo at 10 mg/kg", "setting": "Rattus norvegicus [2]", "value": 41, "unit": "%"}, {"measurement": "inhibition in vivo at 10 mg/kg", "setting": "Rattus norvegicus [3]", "value": 48, "unit": "%"}]}, {"smiles": "CC(C)NCC(=O)N1N=C(c2cc3ccccc3oc2=O)CC1c1ccccc1C(F)(F)F", "note": "(stereo not drawn)", "values": [{"measurement": "inhibition in vivo at 10 mg/kg", "setting": "Rattus norvegicus [1]", "value": 20, "unit": "%"}, {"measurement": "inhibition in vivo at 10 mg/kg", "setting": "Rattus norvegicus [2]", "value": 17, "unit": "%"}, {"measurement": "inhibition in vivo at 10 mg/kg", "setting": "Rattus norvegicus [3]", "value": 13, "unit": "%"}]}, {"smiles": "O=C(CN1CCCCC1)N1N=C(c2cc3ccccc3oc2=O)CC1c1ccc(C(F)(F)F)cc1", "note": "(stereo not drawn)", "values": [{"measurement": "inhibition", "setting": "RAW264.7 [4]", "value": "Active"}, {"measurement": "inhibition in vivo at 10 mg/kg", "setting": "Rattus norvegicus [1]", "value": 41, "unit": "%"}, {"measurement": "inhibition in vivo at 10 mg/kg", "setting": "Rattus norvegicus [2]", "value": 32, "unit": "%"}, {"measurement": "inhibition", "setting": "RAW264.7 [5]", "value": "Active"}, {"measurement": "inhibition in vivo at 10 mg/kg", "setting": "Rattus norvegicus [3]", "value": 36, "unit": "%"}]}, {"smiles": "Cc1ccc(S(=O)(=O)/C=C/C#N)cc1", "values": [{"measurement": "inhibition", "setting": "[6]", "value": "Active"}]}, {"smiles": "C=CCN(CC=C)CC(=O)N1N=C(c2cc3ccccc3oc2=O)CC1c1ccccc1C(F)(F)F", "note": "(stereo not drawn)", "values": [{"measurement": "inhibition", "setting": "RAW264.7 [4]", "value": "Active"}, {"measurement": "inhibition in vivo at 10 mg/kg", "setting": "Rattus norvegicus [1]", "value": 49, "unit": "%"}, {"measurement": "inhibition in vivo at 10 mg/kg", "setting": "Rattus norvegicus [2]", "value": 28, "unit": "%"}, {"measurement": "inhibition", "setting": "RAW264.7 [5]", "value": "Active"}, {"measurement": "inhibition in vivo at 10 mg/kg", "setting": "Rattus norvegicus [3]", "value": 45, "unit": "%"}]}, {"smiles": "COc1ccc(-c2coc3cc(OCC(=O)N4N=C(c5cc6ccccc6oc5=O)CC4c4ccc(C(F)(F)F)cc4)ccc3c2=O)cc1", "note": "(stereo not drawn)", "values": [{"measurement": "inhibition at 10 µM", "setting": "RAW264.7 [4]", "value": 41.2, "unit": "%"}, {"measurement": "inhibition", "setting": "[7]", "value": "Dose-dependent effect"}, {"measurement": "Activity", "setting": "RAW264.7 [8]", "value": "Dose-dependent effect"}, {"measurement": "Activity", "setting": "Rattus norvegicus [9]", "value": "Dose-dependent effect"}, {"measurement": "inhibition", "setting": "[10]", "value": "Dose-dependent effect"}, {"measurement": "inhibition in vivo at 10 mg/kg", "setting": "Rattus norvegicus [1]", "value": 60, "unit": "%"}, {"measurement": "inhibition", "setting": "[11]", "value": "Active"}, {"measurement": "Activity", "setting": "RAW264.7 [12]", "value": "Dose-dependent effect"}, {"measurement": "inhibition in vivo at 10 mg/kg", "setting": "Rattus norvegicus [2]", "value": 49, "unit": "%"}, {"measurement": "inhibition", "setting": "[13]", "value": "Active"}, {"measurement": "Activity", "setting": "RAW264.7 [14]", "value": "Dose-dependent effect"}, {"measurement": "Activity", "setting": "Rattus norvegicus [15]", "value": "Dose-dependent effect"}, {"measurement": "IC50", "setting": "RAW264.7 [16]", "value": 16.8, "unit": "µM"}, {"measurement": "inhibition at 10 µM", "setting": "RAW264.7 [5]", "value": 40.4, "unit": "%"}, {"measurement": "Activity", "setting": "Rattus norvegicus [17]", "value": "Dose-dependent effect"}, {"measurement": "inhibition in vivo at 10 mg/kg", "setting": "Rattus norvegicus [3]", "value": 59, "unit": "%"}, {"measurement": "Activity", "setting": "RAW264.7 [18]", "value": "Non-Toxic"}, {"measurement": "IC50", "setting": "RAW264.7 [19]", "value": 14.2, "unit": "µM"}]}]}
